Assay results reported in ChEMBL document CHEMBL3808280, “GroEL/ES inhibitors as potential antibiotics” (Bioorg Med Chem Lett, 2016).

Assays:
Staphylococcus aureus [1] = experiment: Antibacterial activity against methicillin resistant Staphylococcus aureus subsp. aureus HPV107 (ATCC BAA-44) assessed as reduction in bacterial growth incubated for 6 to 8 hrs; assay type: functional, organism-based
In short: (§1)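 Broth proliferation assay. S. aureus and MRSA grown in ATCC Medium 18, other pathogens in Brain Heart Infusion. Stagnant incubation at 37°C under breathable seal. OD600 read at mid-log (6-8 h) and corrected with bacteria-free baseline plates. EC50 by variable-slope nonlinear fit, at least triplicate.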

Enterococcus faecium = experiment: Antibacterial activity against multidrug resistant Enterococcus faecium NCTC 7171 (ATCC 19434) assessed as reduction in bacterial growth incubated for 6 to 8 hrs; assay type: functional, organism-based; in short: as §1
Staphylococcus aureus [2] = experiment: Antibacterial activity against methicillin susceptible Staphylococcus aureus subsp. aureus Seattle 1945 (ATCC 25923) assessed as reduction in bacterial growth incubated for 6 to 8 hrs
Pseudomonas aeruginosa = experiment: Antibacterial activity against multidrug resistant Pseudomonas aeruginosa NCTC 10332 (ATCC 10145) assessed as reduction in bacterial growth incubated for 6 to 8 hrs; assay type: functional, organism-based; in short: as §1
Enterobacter cloacae = experiment: Antibacterial activity against multidrug resistant Enterobacter cloacae subsp. cloacae CDC 442-68 (ATCC 13047) assessed as reduction in bacterial growth incubated for 6 to 8 hrs; assay type: functional, organism-based; in short: as §1
Acinetobacter baumannii = experiment: Antibacterial activity against multidrug resistant Acinetobacter baumannii 2208 (ATCC 19606) assessed as reduction in bacterial growth incubated for 6 to 8 hrs; assay type: functional; in short: as §1
[3] = tested on: Klebsiella pneumoniae subsp. pneumoniae; experiment: Antibacterial activity against multidrug resistant Klebsiella pneumoniae subsp. pneumoniae NCTC 9633 (ATCC 13883) assessed as reduction in bacterial growth incubated for 6 to 8 hrs; assay type: functional, organism-based; in short: as §1
HEK293 = experiment: Cytotoxicity against HEK293 cells assessed as reduction in cell viability after 48 hrs by alamar blue assay; assay type: cell-based; details: Homo sapiens, HEK293, 48 h
Bacillus subtilis = experiment: Antibacterial activity against Bacillus subtilis 168 assessed as reduction in bacterial growth incubated for 6 to 8 hrs; assay type: functional, organism-based; details: subsp. subtilis str. 168
HSP60/HSP10 [4] = target: T1, HSP60/HSP10 (Homo sapiens, UniProt P10809); experiment: Inhibition of human HSP60/HSP10 expressed in Escherichia coli Rosetta2(DE3) cells assessed as reduction in denatured pig heart MDH ATPase activity by malachite green dye based assay
Escherichia coli [5] = experiment: Antibacterial activity against Escherichia coli SM101 assessed as reduction in bacterial growth incubated for 12 hrs by UV-Vis spectrophotometric analysis; assay type: functional, organism-based; details: SM101, 12 h
E. coli GroEL/ES [6] = target: T2, E. coli GroEL/ES (Escherichia coli, UniProt P0A6F5); experiment: Inhibition of Escherichia coli GroEL/GroES using Escherichia coli GroEL expressed in Escherichia coli DH5alpha cells and Escherichia coli GroES expressed in Escherichia coli BL21(DE3) cells assessed as reduction in pig heart native refolded MDH-mediated NADH production by micro plate reader analysis
In short: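 Native MDH counter-screen. GroEL/ES-dMDH refolding run 60 min at 37°C, then EDTA-quenched without compound. IC50 averaged from at least triplicate.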

Escherichia coli [7] = experiment: Antibacterial activity against acrB-deficient Escherichia coli MC4100 assessed as reduction in bacterial growth incubated for 6 to 8 hrs; assay type: functional, organism-based
E. coli GroEL/ES [8] = target: T2, E. coli GroEL/ES; experiment: Inhibition of Escherichia coli GroEL/GroES using Escherichia coli GroEL expressed in Escherichia coli DH5alpha cells and Escherichia coli GroES expressed in Escherichia coli BL21(DE3) cells assessed as inhibition of denatured rhodanese refolding by measuring reduction in thiocyanate production incubated for 60 mins by micro plate reader analysis
In short: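 Urea-denatured rhodanese bound to GroEL/GroES in folding buffer containing thiosulfate. After 60 min at 37°C, thiocyanate reaction (KCN, thiosulfate, phosphate) run, then formaldehyde quench and ferric nitrate added. Fe(SCN)3 read at 460 nm after 15 min RT, with protein-free baseline plates.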

HSP60/HSP10 [9] = target: T1, HSP60/HSP10; experiment: Inhibition of human HSP60/HSP10 expressed in Escherichia coli Rosetta2(DE3) cells assessed as inhibition of denatured pig heart MDH refolding by measuring reduction in NADH production incubated for 60 mins by micro plate reader analysis
In short: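 Pig heart MDH was denatured in guanidine-HCl (dMDH) and complexed with HSP60, then HSP10, in Tris pH 7.4/KCl/MgCl2/DTT buffer. EDTA quench (100 mM final); refolded MDH activity was followed with mesoxalate/NADH at 340 nm.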

[10] = Cytotoxicity against human THLE3 cells assessed as reduction in cell viability after 48 hrs by alamar blue assay; assay type: cell-based; details: THLE3, 48 h
E. coli GroEL/ES [11] = target: T2, E. coli GroEL/ES; experiment: Inhibition of Escherichia coli GroEL/GroES using Escherichia coli GroEL expressed in Escherichia coli DH5alpha cells and Escherichia coli GroES expressed in Escherichia coli BL21(DE3) cells assessed as inhibition of denatured pig heart MDH refolding by measuring reduction in NADH production incubated for 60 mins by micro plate reader analysis
In short: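 Denatured MDH (guanidine-HCl/DTT, 30 min RT) bound to GroEL with GroES in Tris pH 7.4, KCl, MgCl2, DTT buffer. 60 min at 37°C, EDTA quench to 100 mM. Refolded MDH activity read with mesoxalate/NADH at 340 nm. Log-averaged IC50 from replicates.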

Escherichia coli [12] = experiment: Antibacterial activity against Escherichia coli DH5alpha assessed as reduction in bacterial growth incubated for 6 to 8 hrs; assay type: functional, organism-based; details: DH5[alpha]
E. coli GroEL/ES [13] = target: T2, E. coli GroEL/ES; experiment: Inhibition of Escherichia coli GroEL/GroES using Escherichia coli GroEL expressed in Escherichia coli DH5alpha cells and Escherichia coli GroES expressed in Escherichia coli BL21(DE3) cells assessed as reduction in native refolded rhodanese-mediated thiocyanate production by micro plate reader analysis

T1 sequence (P10809 whole entry): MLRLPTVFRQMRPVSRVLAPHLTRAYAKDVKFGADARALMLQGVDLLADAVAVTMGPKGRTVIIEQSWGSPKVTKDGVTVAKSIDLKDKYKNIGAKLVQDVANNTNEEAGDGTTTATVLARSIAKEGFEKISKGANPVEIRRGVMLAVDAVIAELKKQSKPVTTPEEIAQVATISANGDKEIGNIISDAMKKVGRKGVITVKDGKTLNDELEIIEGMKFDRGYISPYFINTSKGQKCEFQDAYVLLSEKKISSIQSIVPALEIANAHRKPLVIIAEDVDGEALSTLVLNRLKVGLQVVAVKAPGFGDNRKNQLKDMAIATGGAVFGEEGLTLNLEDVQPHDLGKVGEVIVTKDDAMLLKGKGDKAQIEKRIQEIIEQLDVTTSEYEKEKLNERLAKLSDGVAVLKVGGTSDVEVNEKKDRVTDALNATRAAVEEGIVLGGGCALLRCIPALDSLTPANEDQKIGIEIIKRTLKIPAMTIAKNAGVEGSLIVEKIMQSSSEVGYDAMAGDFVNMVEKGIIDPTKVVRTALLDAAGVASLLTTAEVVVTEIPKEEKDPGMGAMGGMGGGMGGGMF
T1 sequence (P61604 whole entry, further chain): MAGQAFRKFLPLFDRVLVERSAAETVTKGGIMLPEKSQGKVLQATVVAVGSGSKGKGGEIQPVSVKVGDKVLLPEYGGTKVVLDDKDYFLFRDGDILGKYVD
T2 sequence (P0A6F5 whole entry, looked up): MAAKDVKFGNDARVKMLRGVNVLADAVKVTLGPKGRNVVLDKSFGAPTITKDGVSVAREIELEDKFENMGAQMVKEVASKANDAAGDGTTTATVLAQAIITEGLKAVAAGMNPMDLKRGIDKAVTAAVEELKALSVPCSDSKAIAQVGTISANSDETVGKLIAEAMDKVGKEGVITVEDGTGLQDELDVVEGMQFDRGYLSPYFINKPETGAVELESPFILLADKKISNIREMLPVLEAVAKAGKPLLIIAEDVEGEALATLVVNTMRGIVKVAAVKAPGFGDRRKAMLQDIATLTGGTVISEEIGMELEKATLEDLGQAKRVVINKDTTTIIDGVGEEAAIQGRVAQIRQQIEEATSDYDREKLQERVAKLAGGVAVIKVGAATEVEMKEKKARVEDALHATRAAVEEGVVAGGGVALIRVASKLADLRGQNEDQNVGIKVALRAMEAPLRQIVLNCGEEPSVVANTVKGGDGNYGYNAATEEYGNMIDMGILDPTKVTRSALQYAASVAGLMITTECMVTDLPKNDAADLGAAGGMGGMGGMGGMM

## O=C(N[C@H](CO)[C@H](O)c1ccc([N+](=O)[O-])cc1)C(Cl)Cl [CHLORAMPHENICOL]
Staphylococcus aureus [1]
  EC50: 2.3 µM
Enterococcus faecium
  EC50: 2.1 µM
Staphylococcus aureus [2]
  EC50: 2.2 µM
Pseudomonas aeruginosa
  EC50: 16 µM
Enterobacter cloacae
  EC50: 2.2 µM
Acinetobacter baumannii
  EC50: 65 µM
[3]
  EC50: 1.4 µM

## COc1cc(/C=C2/C(=N)N3N=C(CC(C)C)SC3=NC2=O)ccc1OC(=O)c1ccc(F)cc1
Staphylococcus aureus [1]
  EC50: > 100 µM
HEK293
  EC50: > 100 µM
Bacillus subtilis
  EC50: 13 µM
Enterococcus faecium
  EC50: > 100 µM
Staphylococcus aureus [2]
  EC50: > 100 µM
Pseudomonas aeruginosa
  EC50: > 100 µM
HSP60/HSP10 [4]
  IC50: > 250 µM
Escherichia coli [5]
  EC50: 25 µM
E. coli GroEL/ES [6]
  IC50: > 62.5 µM
Escherichia coli [7]
  EC50: > 100 µM
Enterobacter cloacae
  EC50: > 100 µM
E. coli GroEL/ES [8]
  IC50: 25 µM
HSP60/HSP10 [9]
  IC50: 26 µM
Acinetobacter baumannii
  EC50: > 100 µM
[10]
  EC50: > 100 µM
[3]
  EC50: > 100 µM
E. coli GroEL/ES [11]
  IC50: 24 µM
Escherichia coli [12]
  EC50: > 100 µM

## CC1(C)S[C@@H]2[C@H](NC(=O)[C@H](N)c3ccccc3)C(=O)N2[C@H]1C(=O)O [AMPICILLIN]
Staphylococcus aureus [1]
  EC50: 76 µM
Enterococcus faecium
  EC50: 0.63 µM
Staphylococcus aureus [2]
  EC50: 0.059 µM
Pseudomonas aeruginosa
  EC50: 27 µM
Enterobacter cloacae
  EC50: > 100 µM
Acinetobacter baumannii
  EC50: 2.5 µM
[3]
  EC50: 89 µM

## O=c1c([N+](=O)[O-])c(Cl)c2ccccc2n1Cc1ccccc1
Staphylococcus aureus [1]
  EC50: 21 µM
HEK293
  EC50: 17 µM
Bacillus subtilis
  EC50: 2.8 µM
Enterococcus faecium
  EC50: > 100 µM
Staphylococcus aureus [2]
  EC50: > 100 µM
Pseudomonas aeruginosa
  EC50: > 100 µM
E. coli GroEL/ES [13]
  IC50: > 100 µM
HSP60/HSP10 [4]
  IC50: > 250 µM
Escherichia coli [5]
  EC50: > 100 µM
E. coli GroEL/ES [6]
  IC50: > 62.5 µM
Escherichia coli [7]
  EC50: > 100 µM
Enterobacter cloacae
  EC50: > 100 µM
E. coli GroEL/ES [8]
  IC50: 22 µM
HSP60/HSP10 [9]
  IC50: 2.8 µM
Acinetobacter baumannii
  EC50: > 100 µM
[10]
  EC50: 3.6 µM
[3]
  EC50: > 100 µM
E. coli GroEL/ES [11]
  IC50: 5.4 µM
Escherichia coli [12]
  EC50: > 100 µM

## CC(=O)c1cc2c(cc1NC(=O)c1ccccc1Br)OCCO2
Staphylococcus aureus [1]
  EC50: > 100 µM
HEK293
  EC50: > 100 µM
Bacillus subtilis
  EC50: > 100 µM
Enterococcus faecium
  EC50: > 100 µM
Staphylococcus aureus [2]
  EC50: > 100 µM
Pseudomonas aeruginosa
  EC50: > 100 µM
HSP60/HSP10 [4]
  IC50: > 250 µM
Escherichia coli [5]
  EC50: > 100 µM
E. coli GroEL/ES [6]
  IC50: > 62.5 µM
Escherichia coli [7]
  EC50: > 100 µM
Enterobacter cloacae
  EC50: > 100 µM
HSP60/HSP10 [9]
  IC50: > 100 µM
Acinetobacter baumannii
  EC50: > 100 µM
[10]
  EC50: > 100 µM
[3]
  EC50: > 100 µM
Escherichia coli [12]
  EC50: > 100 µM

## CO[C@H]1/C=C/O[C@@]2(C)Oc3c(C)c(O)c4c(O)c(c(/C=N/N5CCN(C)CC5)c(O)c4c3C2=O)NC(=O)/C(C)=C\C=C\[C@H](C)[C@H](O)[C@@H](C)[C@@H](O)[C@@H](C)[C@H](OC(C)=O)[C@@H]1C [RIFAMPIN]
Staphylococcus aureus [1]
  EC50: 0.15 µM
Enterococcus faecium
  EC50: 1.2 µM
Staphylococcus aureus [2]
  EC50: < 0.05 µM
Pseudomonas aeruginosa
  EC50: 5.2 µM
Enterobacter cloacae
  EC50: 6.2 µM
Acinetobacter baumannii
  EC50: 0.47 µM
[3]
  EC50: 5.4 µM

## CN(C)c1ccc(O)c2c1C[C@H]1C[C@H]3[C@H](N(C)C)C(O)=C(C(N)=O)C(=O)[C@@]3(O)C(O)=C1C2=O [MINOCYCLINE]
Staphylococcus aureus [1]
  EC50: 0.35 µM
Enterococcus faecium
  EC50: < 0.05 µM
Staphylococcus aureus [2]
  EC50: < 0.05 µM
Pseudomonas aeruginosa
  EC50: 2.4 µM
Enterobacter cloacae
  EC50: 1.5 µM
Acinetobacter baumannii
  EC50: < 0.05 µM
[3]
  EC50: 0.7 µM

## CCCCCCCCCC(=O)N[C@@H](Cc1c[nH]c2ccccc12)C(=O)N[C@@H](CC(N)=O)C(=O)N[C@@H](CC(=O)O)C(=O)N[C@@H]1C(=O)NCC(=O)N[C@@H](CCCN)C(=O)N[C@@H](CC(=O)O)C(=O)N[C@H](C)C(=O)N[C@@H](CC(=O)O)C(=O)NCC(=O)N[C@H](CO)C(=O)N[C@@H]([C@H](C)CC(=O)O)C(=O)N[C@@H](CC(=O)c2ccccc2N)C(=O)O[C@@H]1C [DAPTOMYCIN]
Staphylococcus aureus [1]
  EC50: 5.7 µM
Enterococcus faecium
  EC50: 33 µM
Staphylococcus aureus [2]
  EC50: 5.7 µM
Pseudomonas aeruginosa
  EC50: > 100 µM
Enterobacter cloacae
  EC50: > 100 µM
Acinetobacter baumannii
  EC50: > 100 µM
[3]
  EC50: > 100 µM

## CN[C@@H]1[C@H](O[C@H]2[C@H](O[C@H]3[C@H](O)[C@@H](O)[C@H](N=C(N)N)[C@@H](O)[C@@H]3N=C(N)N)O[C@@H](C)[C@]2(O)C=O)O[C@@H](CO)[C@H](O)[C@H]1O [STREPTOMYCIN]
Staphylococcus aureus [1]
  EC50: > 100 µM
Enterococcus faecium
  EC50: 50 µM
Staphylococcus aureus [2]
  EC50: 3.6 µM
Pseudomonas aeruginosa
  EC50: 2.9 µM
Enterobacter cloacae
  EC50: > 100 µM
Acinetobacter baumannii
  EC50: > 100 µM
[3]
  EC50: 3.4 µM

## COc1ccc(C(=O)N/N=C/c2ccc(O)c3ncccc23)cc1
Staphylococcus aureus [1]
  EC50: 56 µM
HEK293
  EC50: 7.7 µM
Bacillus subtilis
  EC50: 83 µM
Enterococcus faecium
  EC50: > 100 µM
Staphylococcus aureus [2]
  EC50: > 100 µM
Pseudomonas aeruginosa
  EC50: > 100 µM
E. coli GroEL/ES [13]
  IC50: 52 µM
HSP60/HSP10 [4]
  IC50: > 250 µM
Escherichia coli [5]
  EC50: 19 µM
E. coli GroEL/ES [6]
  IC50: > 62.5 µM
Escherichia coli [7]
  EC50: > 100 µM
Enterobacter cloacae
  EC50: > 100 µM
E. coli GroEL/ES [8]
  IC50: 18 µM
HSP60/HSP10 [9]
  IC50: > 100 µM
Acinetobacter baumannii
  EC50: 32 µM
[10]
  EC50: 15 µM
[3]
  EC50: 95 µM
E. coli GroEL/ES [11]
  IC50: 31 µM
Escherichia coli [12]
  EC50: > 100 µM

## NC[C@H]1O[C@H](O[C@H]2[C@H](O)[C@@H](O[C@H]3O[C@H](CO)[C@@H](O)[C@H](N)[C@H]3O)[C@H](N)C[C@@H]2N)[C@H](O)[C@@H](O)[C@@H]1O [KANAMYCIN]
Staphylococcus aureus [1]
  EC50: > 100 µM
Enterococcus faecium
  EC50: > 100 µM
Staphylococcus aureus [2]
  EC50: 8.2 µM
Pseudomonas aeruginosa
  EC50: 25 µM
Enterobacter cloacae
  EC50: 37 µM
Acinetobacter baumannii
  EC50: 16 µM
[3]
  EC50: 45 µM
